Screening data deposited in PubChem BioAssay by several laboratories.
Cardio protect – modulators protecting cardiomyocytes from myocardial damage; H9c2 cardiomyocytes, H2O2 injury protection, ATPLite, 2 h; protection from H2O2 cell death, % at 20 µM; hit rate 0.63% among 360,000;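 active = compounds giving at least 50% protection of heart cells from peroxide-induced death in the single-dose screen, raw or plate-pattern-corrected value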;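 note: 0% = DMSO wells with peroxide and 100% = DMSO wells without peroxide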
SENP1 FRET inh – SENP1 (human) catalytic domain inhibition; Q9P0U3; recombinant SENP1 catalytic domain, CyPet-SUMO1-YPet FRET cleavage; AID 624204; hit rate 0.21% among 360,000; inhibition, % at 10 µM;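 active = inhibition at least 30% at 10 µM, raw YFP signal under a set limit, fluorescence ratio 0.5 to 1.5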;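 note: 0% = enzyme with DMSO and 100% = no enzyme wells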
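Compound: 10 µM single point, 0.5% DMSO; Test system: hSENP1 catalytic domain, recombinant; Timing: 50 min reaction at room temperature; Technique: FRET, CFP and YFP emission; Control set: no-enzyme wells low, DMSO-plus-enzyme wells high control.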
Granule exo inh – blocks lytic granule exocytosis. TALL-104 LAMP-1 surface exposure, flow cytometry; cells stimulated with thapsigargin and PMA. inhibition, % at 10 µM. hit rate 0.66% among 360,000;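 active = inhibition above about 55%, limit read from the data; inconclusive = no clear call, values can overlap the other calls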
DSG3 Ab inh – inhibitors of pemphigus antibody binding to human desmoglein-3. hit rate 0.48% among 310,000. AID 588358. P32926. binding (percent of control), % at 10 µM. DSG3-coupled beads, scFv-anti-DSG3-GFP binding, flow cytometry; stronger effect = lower value;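 active = binding more than 3 SD below its plate's average and above zero; inconclusive = below that plate limit but binding exactly zero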
Target sequence (P32926 whole entry, looked up): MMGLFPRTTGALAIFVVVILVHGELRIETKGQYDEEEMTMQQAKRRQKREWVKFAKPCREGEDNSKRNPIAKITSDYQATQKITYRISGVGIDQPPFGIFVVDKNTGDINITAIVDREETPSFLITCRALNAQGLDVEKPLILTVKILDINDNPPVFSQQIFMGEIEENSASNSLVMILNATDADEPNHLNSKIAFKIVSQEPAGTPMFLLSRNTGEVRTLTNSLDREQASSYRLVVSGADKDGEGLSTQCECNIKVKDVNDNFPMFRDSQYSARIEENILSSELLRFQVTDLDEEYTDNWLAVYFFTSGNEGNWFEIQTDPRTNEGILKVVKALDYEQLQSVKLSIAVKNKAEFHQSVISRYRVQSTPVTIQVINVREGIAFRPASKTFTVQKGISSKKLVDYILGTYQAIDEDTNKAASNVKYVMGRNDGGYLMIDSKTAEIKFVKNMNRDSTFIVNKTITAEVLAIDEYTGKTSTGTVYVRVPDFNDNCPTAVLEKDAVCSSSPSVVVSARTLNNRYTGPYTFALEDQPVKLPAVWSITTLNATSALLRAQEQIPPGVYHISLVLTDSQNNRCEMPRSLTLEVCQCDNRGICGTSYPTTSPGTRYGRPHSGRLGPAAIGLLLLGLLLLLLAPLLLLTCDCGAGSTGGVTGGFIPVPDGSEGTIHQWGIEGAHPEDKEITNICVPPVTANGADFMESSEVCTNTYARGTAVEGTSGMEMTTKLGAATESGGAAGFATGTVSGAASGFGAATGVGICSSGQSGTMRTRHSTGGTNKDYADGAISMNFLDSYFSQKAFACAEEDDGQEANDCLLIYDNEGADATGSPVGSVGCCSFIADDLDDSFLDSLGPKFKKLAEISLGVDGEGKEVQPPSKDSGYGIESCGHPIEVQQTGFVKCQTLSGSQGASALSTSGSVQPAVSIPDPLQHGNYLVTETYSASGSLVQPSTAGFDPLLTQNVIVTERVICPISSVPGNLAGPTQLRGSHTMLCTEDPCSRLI
HNF4A DNA FP – change in binding of human HNF4 alpha to DNA. P41235. HNF4a-FITC DNA binding, fluorescence polarization, 1 h. activity change, % at 10 µM. hit rate 0.3% among 360,000; in the data active = activity change above about 30%, passing the limit was not always enough
Myeloid diff 2 – myeloid differentiation induction. calls only at 10 µM. hit rate 1% among 360,000. ER-HoxA9 myeloid progenitors, lysozyme-GFP differentiation, flow cytometry;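 active = normalized GFP-positive differentiation at or above the plate's own cutoff, the solvent-only control mean plus 3 SD; inconclusive = no clear call, values can overlap the other calls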;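 note: cells exposed to compound for four days before flow analysis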
* marks the source's active call; other numbers are inactive results. Only some compounds are listed: those with a hit (about 3% of all), similar ones and a draw of the others.

For O=C(CCc1ccccc1)N1CCN(Cc2ccc(F)cc2Cl)CC1 the results were Cardio protect -1, SENP1 FRET inh -5, Granule exo inh -4, DSG3 Ab inh 120, HNF4A DNA FP 0 and Myeloid diff 2 inactive.
CCOc1ccc(Nc2nc(N)c3ccccc3n2)cc1 was read as Cardio protect -17, SENP1 FRET inh 1, Granule exo inh 44, DSG3 Ab inh 104, HNF4A DNA FP 60* and Myeloid diff 2 inactive.
`CC1=NN(c2ccccc2)C(=O)/C1=C\C=C1\N(C)c2ccccc2C1(C)C` gave Cardio protect -5, SENP1 FRET inh 27, Granule exo inh -2, DSG3 Ab inh 105, HNF4A DNA FP 70* and Myeloid diff 2 inactive.
O=S(=O)(Nc1ccc(S(=O)(=O)Nc2ncccn2)cc1)c1ccc(Cl)cc1 was read as Cardio protect -1, SENP1 FRET inh 2, Granule exo inh 6, DSG3 Ab inh 92, HNF4A DNA FP -2 and Myeloid diff 2 inactive.
`O=C1OCCN1C(=O)[C@H]1[C@H](c2ccccc2)C(c2cccc(Cl)c2)=NN1c1ccc(Br)cc1` gave Cardio protect 4, SENP1 FRET inh -28, Granule exo inh 0, DSG3 Ab inh 93, HNF4A DNA FP 3 and Myeloid diff 2 inactive.
For Cc1ccc(/C=N/NC(=O)c2cccc(NC(=O)c3ccccc3Cl)c2)o1 the results were Cardio protect 14, SENP1 FRET inh -2, Granule exo inh 12, DSG3 Ab inh 96, HNF4A DNA FP 2 and Myeloid diff 2 active.
O=C(CN1CCN(C(=O)C2CCCO2)CC1)Nc1ccc(Cl)c(Cl)c1 (centres undefined) was read as Cardio protect 2, SENP1 FRET inh -2, Granule exo inh -2, DSG3 Ab inh 100, HNF4A DNA FP 1 and Myeloid diff 2 inactive.
Screening O=C(CNC(=O)c1ccccc1F)N/N=C/c1cc(Br)ccc1OC(=O)/C=C/c1ccco1 returned Cardio protect 57*, SENP1 FRET inh -47, Granule exo inh -3, DSG3 Ab inh 108, HNF4A DNA FP 0 and Myeloid diff 2 inactive.
For O=C(CSc1ccsc1[N+](=O)[O-])N1CCN(c2ccc(Cl)cc2)CC1 the results were Cardio protect -11, SENP1 FRET inh 3, Granule exo inh -5, DSG3 Ab inh 84, HNF4A DNA FP -7 and Myeloid diff 2 active.
CCOCC(=O)NC1CCc2cc(OC)c(OC)c(OC)c2-c2ccc(SC)c(=O)cc21 (centres undefined) was read as Cardio protect 3, SENP1 FRET inh -1, Granule exo inh -1, DSG3 Ab inh 92 and HNF4A DNA FP -1.
Screening Cc1cc(Cl)ccc1NC(=O)CSc1nnc(Cc2cccs2)n1Cc1ccco1 returned Cardio protect 1, SENP1 FRET inh -21, Granule exo inh 0, HNF4A DNA FP 42* and Myeloid diff 2 inactive.
For COc1ccc(CCC(=O)N2CCN(S(=O)(=O)c3cccc(Cl)c3)CC2)cc1 the results were Cardio protect -3, SENP1 FRET inh 0, Granule exo inh -1, DSG3 Ab inh 101, HNF4A DNA FP 5 and Myeloid diff 2 inactive.
COc1ccc(CNC(=O)COc2cc3c(c4oc(=O)cc(C)c24)CCC(C)(C)O3)c(OC)c1 was read as Cardio protect 8, SENP1 FRET inh -1, Granule exo inh -2, HNF4A DNA FP 7 and Myeloid diff 2 inactive.
CN1/C(=C\C(=S)NC(=O)c2ccc([N+](=O)[O-])cc2)C(C)(C)c2ccccc21 was read as Cardio protect -29, SENP1 FRET inh 2, Granule exo inh 3, DSG3 Ab inh 108, HNF4A DNA FP 3 and Myeloid diff 2 inactive.
For Cc1ccc2c(c1)c(C)cc[n+]2Cc1ccccc1 the results were Cardio protect -9, SENP1 FRET inh -1, Granule exo inh 0, DSG3 Ab inh 97, HNF4A DNA FP 1 and Myeloid diff 2 active.
`O=C1S/C(=C/c2ccc(N3CCOCC3)o2)C(=O)N1Cc1c(F)cccc1Cl` gave Cardio protect -4, SENP1 FRET inh -27, Granule exo inh 106*, DSG3 Ab inh 214, HNF4A DNA FP 149 and Myeloid diff 2 active.
Cc1ccc(-c2csc(N3CCC[C@@H]3C(=O)NCCn3c(-c4ccncc4)nc4ccccc43)n2)cc1 was read as Cardio protect 69*, SENP1 FRET inh 0, Granule exo inh -5, DSG3 Ab inh 110, HNF4A DNA FP 2 and Myeloid diff 2 inactive.
COc1ccc2nc(C)cc(Sc3nc4ccccc4s3)c2c1 was read as Cardio protect -11, SENP1 FRET inh 0, Granule exo inh 17, DSG3 Ab inh 132, HNF4A DNA FP -2 and Myeloid diff 2 inconclusive.
Screening COc1cccc(N2CCN(C(=O)C3CCN(S(=O)(=O)c4cccs4)CC3)CC2)c1 returned Cardio protect 9, SENP1 FRET inh 3, Granule exo inh 0, DSG3 Ab inh 109, HNF4A DNA FP 0 and Myeloid diff 2 inactive.
Nc1ccc(N2CCCCC2)c2nonc12 was read as Cardio protect -4, SENP1 FRET inh 13, Granule exo inh -7, DSG3 Ab inh 89, HNF4A DNA FP 0 and Myeloid diff 2 inactive.
`Cc1ccc(Nc2nc(N)[nH]c(=O)c2N=O)cc1` gave Cardio protect 52*, SENP1 FRET inh -87, Granule exo inh 9, DSG3 Ab inh 113, HNF4A DNA FP -4 and Myeloid diff 2 inactive.
For CC(C)NC1CCC(Nc2ccnc3cc(Cl)ccc23)CC1 (centres undefined) the results were Cardio protect -11, SENP1 FRET inh 1, Granule exo inh -6, DSG3 Ab inh 99, HNF4A DNA FP 0 and Myeloid diff 2 active.
CCN(Cc1ccccc1)C(=S)Nc1cc(C(=O)OC)ccc1C(=O)OC was read as Cardio protect -7, SENP1 FRET inh -24, Granule exo inh -4, DSG3 Ab inh 132, HNF4A DNA FP 33* and Myeloid diff 2 inactive.
